Data: ChEMBL document CHEMBL4400542, “Epidermal Growth Factor Receptor-Targeted Multifunctional Photosensitizers for Bladder Cancer Imaging and Photodynamic Therapy” (J Med Chem, 2019)
Activity calls are given as the source filed them. No cut-off for these calls is given here.

Legend:
[1] = Drug uptake in human UM-UC-3 cells xenografted in SCID mouse at 50 uCi, iv administered at 24 hrs post imaging and measured at 24 to 72 post injection by PET imaging analysis; assay type: ADME, organism-based, UMUC3; conditions: in vivo
Procedure, shortened: (§1)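 SCID mice (3/group) with UMUC3 tumors first given 18F-FDG (50 µCi) and imaged at 110 min. At 24 h later, 124I-labelled agent given i.v. (50, 25 or 15 µCi); microPET at 24, 48, 72 h post-injection, same bed position. Injected dose checked by well gamma counter, within ±5%.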

[2] = Drug uptake in human UM-UC-3 cells xenografted in SCID mouse at 15 uCi, iv measured at 24 to 72 post injection by PET imaging analysis; assay type: ADME, organism-based, UMUC3; conditions: in vivo; procedure, shortened: as §1
[3] = Induction of singlet oxygen generation in deaerated toluene at 670 nm assessed as rate of singlet decay by femtosecond transient absorption spectroscopy; assay type: functional
[4] = tested on: UMUC3; assay: Anti-tumor activity against human UM-UC-3 cells xenografted in SCID mouse assessed as tumor necrosis at 0.47 umol/kg, iv in presence of 135 J/cm2 light irradiation at 24 hrs post injection and measured at 72 hrs post light exposure; assay type: functional, organism-based
[5] = Induction of singlet oxygen generation in deaerated toluene at 670 nm assessed as singlet decay life time by femtosecond transient absorption spectroscopy; assay type: functional
[6] = target: Epidermal growth factor receptor (Homo sapiens) (UniProt P00533); assay: Inhibition of EGFR autophosphorylation at Ty1068 in human T24 cells at 1 uM followed by PDT and measured after 24 hrs by Western blot analysis; assay type: cell-based
[7] = target: Epidermal growth factor receptor (Homo sapiens) (UniProt P00533); assay: Inhibition of EGFR autophosphorylation at Ty1068 in human UM-UC-3 cells at 1 uM followed by PDT and measured after 24 hrs by Western blot analysis; assay type: cell-based
[8] = tested on: UMUC3; assay: Induction of apoptosis in human UM-UC-3 cells assessed as increase in apoptotic cells at 1 uM in presence of light by Annexin V/propidium iodide-stining based flow cytometry; assay type: functional, cell-based
[9] = tested on: UMUC3; assay: Induction of apoptosis in human UM-UC-3 cells assessed as increase in necrotic cells at 100 nM in presence of light by Annexin V/propidium iodide-stining based flow cytometry; assay type: functional, cell-based
[10] = tested on: T-24; assay: Induction of apoptosis in human T24 cells assessed as increase in apoptotic cells at 1 uM in presence of light by Annexin V/propidium iodide-stining based flow cytometry; assay type: functional, cell-based
[11] = tested on: T-24; assay: Induction of apoptosis in human T24 cells assessed as increase in apoptotic cells at 100 nM in presence of light by Annexin V/propidium iodide-stining based flow cytometry; assay type: functional, cell-based
[12] = Induction of singlet oxygen generation in Ar-saturated toluene solution at 670 nm assessed as decay rate constant of triplet excited state by femtosecond transient absorption spectroscopy; assay type: functional
[13] = Induction of singlet oxygen generation assessed as energy transfer from the triplet chlorins to oxygen by femtosecond transient absorption spectroscopy; assay type: functional
[14] = tested on: UMUC3; assay: Anti-tumor activity against human UM-UC-3 cells xenografted in SCID mouse at 0.47 umol/kg, iv in presence of 135 J/cm2 light irradiation at 24 hrs post injection and measured every day till day 60; assay type: functional, organism-based
Procedure, shortened: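 UMUC-3 cells implanted in right flank of SCID mice; at 4–5 mm tumors, PS given i.v. at 0.47 µmol/kg. Tumors exposed to 665 nm light, 135 J/cm2 at 75 mW/cm2, 24 h post-injection. Tumor regrowth monitored daily; mice euthanized at >400 mm3; tumor-free status scored at day 60.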

[15] = target: Epidermal growth factor receptor (Homo sapiens) (UniProt P00533); assay: Inhibition of EGFR autophosphorylation at Ty1068 in human UM-UC-3 cells at 100 nM followed by PDT and measured after 24 hrs by Western blot analysis; assay type: cell-based
[16] = tested on: T-24; assay: Induction of apoptosis in human T24 cells assessed as increase in necrotic cells at 1 uM in presence of light by Annexin V/propidium iodide-stining based flow cytometry; assay type: functional, cell-based
[17] = tested on: UMUC3; assay: Induction of apoptosis in human UM-UC-3 cells assessed as increase in apoptotic cells at 100 nM in presence of light by Annexin V/propidium iodide-stining based flow cytometry; assay type: functional, cell-based
[18] = tested on: UMUC3; assay: Induction of apoptosis in human UM-UC-3 cells assessed as increase in necrotic cells at 1 uM in presence of light by Annexin V/propidium iodide-stining based flow cytometry; assay type: functional, cell-based
[19] = Induction of singlet oxygen generation in oxygen-saturated toluene solution at 670 nm assessed as decay rate constant of triplet excited state by femtosecond transient absorption spectroscopy; assay type: functional

Sequence of Epidermal growth factor receptor (Homo sapiens) (P00533 whole entry): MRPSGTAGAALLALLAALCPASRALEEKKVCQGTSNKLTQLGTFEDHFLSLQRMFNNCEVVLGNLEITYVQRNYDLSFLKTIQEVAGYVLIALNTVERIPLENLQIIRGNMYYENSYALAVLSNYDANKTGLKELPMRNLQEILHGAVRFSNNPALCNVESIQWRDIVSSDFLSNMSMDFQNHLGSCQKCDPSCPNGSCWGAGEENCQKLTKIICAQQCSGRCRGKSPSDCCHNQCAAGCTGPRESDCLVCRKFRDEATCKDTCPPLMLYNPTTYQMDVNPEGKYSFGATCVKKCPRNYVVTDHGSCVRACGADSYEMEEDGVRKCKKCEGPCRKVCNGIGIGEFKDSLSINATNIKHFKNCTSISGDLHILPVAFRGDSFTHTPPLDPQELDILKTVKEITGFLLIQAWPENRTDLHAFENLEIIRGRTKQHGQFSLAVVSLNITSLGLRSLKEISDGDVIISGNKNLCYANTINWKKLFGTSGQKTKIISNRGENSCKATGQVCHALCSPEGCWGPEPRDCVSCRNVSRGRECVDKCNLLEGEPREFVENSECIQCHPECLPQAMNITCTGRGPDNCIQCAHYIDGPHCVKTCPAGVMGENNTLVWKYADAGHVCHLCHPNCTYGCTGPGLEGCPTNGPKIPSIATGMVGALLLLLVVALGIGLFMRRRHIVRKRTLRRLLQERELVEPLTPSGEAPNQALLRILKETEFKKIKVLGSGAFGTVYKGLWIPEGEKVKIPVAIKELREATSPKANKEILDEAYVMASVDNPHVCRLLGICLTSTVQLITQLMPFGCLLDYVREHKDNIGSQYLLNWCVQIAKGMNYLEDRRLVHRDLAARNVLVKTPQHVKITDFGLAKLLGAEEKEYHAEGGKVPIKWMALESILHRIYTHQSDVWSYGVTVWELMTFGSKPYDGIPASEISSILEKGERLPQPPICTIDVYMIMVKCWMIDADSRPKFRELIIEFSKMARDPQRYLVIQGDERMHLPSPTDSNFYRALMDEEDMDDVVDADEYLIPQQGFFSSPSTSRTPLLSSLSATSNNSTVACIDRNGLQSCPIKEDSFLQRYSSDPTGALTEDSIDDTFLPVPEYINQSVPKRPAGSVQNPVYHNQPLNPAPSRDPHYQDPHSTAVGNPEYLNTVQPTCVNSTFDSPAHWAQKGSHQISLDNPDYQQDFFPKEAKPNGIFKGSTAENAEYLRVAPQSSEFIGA

Drug uptake [1]	Drug uptake [2]	inhibition [6]	inhibition [7]	inhibition [15]	Structure (SMILES)	K [3]	Activity [4]	Time [5]	Activity [8]	Activity [9]	Activity [10]	Activity [11]	K [12]	K [13]	Activity [14]	Activity [16]	Activity [17]	Activity [18]	K [19]
Active	Active	–	–	–	CCC1=C(C)c2cc3[nH]c(cc4nc(c5c6[nH]c(cc1n2)c(C)c6C(=O)C5)[C@@H](CCC(=O)NCc1cccc(C#Cc2cccc(Nc5ncnc6cc(OCCOC)c(OCCOC)cc56)c2)c1)[C@@H]4C)c(C)c3C(C)OCc1cccc([124I])c1 (some centres undefined)	–	–	–	–	–	–	–	–	–	–	–	–	–	–
–	–	Active	Active	Active	CCC1=C(C)c2cc3[nH]c(cc4nc(c5c6[nH]c(cc1n2)c(C)c6C(=O)C5)[C@@H](CCC(=O)NCc1cccc(C#Cc2cccc(Nc5ncnc6cc(OCCOC)c(OCCOC)cc56)c2)c1)[C@@H]4C)c(C)c3C(C)OCc1cccc(I)c1 (some centres undefined)	7.5 ×10⁹ /s	Active	133 pS	Active	Active	Active	inactive	9.8 ×10⁴ /s	1.03 ×10¹⁰ /M/s	Active	Active	Active	Active	2.07 ×10⁵ /s
